Source: PMC6863147 (Clinical cancer research : an official journal of the …, 2019)
“And” between values parts separate entries of the source, which are not always exact repeats. Equal entries are not always repeated.

Experiments:
[1] = plasma pharmacokinetics in recurrent glioblastoma patients; format: in vivo, human
How it was run: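 Patients took 900 mg oral daily. Blood was drawn before dosing and 0.5, 1, 2, 4, 6, 8 and 24 h after the fourth dose. Plasma was held at −80 °C. Totals were measured by validated LC-MS/MS, and unbound levels as total × fraction unbound (equilibrium dialysis). Noncompartmental analysis gave Cmax, Tmax, AUCτ and CL/F (dose/AUCτ), summarised as mean, median, range and coefficient of variation.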

[2] = format: in vivo, human
[3] = system: phosphorylation of RB (pRB); experiment: tumor pharmacodynamics, pRB immunohistochemistry; format: in vivo, human
How it was run: (§1)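 Patients took 900 mg/d oral for 5 days, with resection 2, 8 or 24 h after the last dose. Surgical FFPE tissue and matched archival tissue from the initial resection were stained together on an automated platform, with positive and no-primary controls. Antibodies: pRB 1:400, pFOXM1 1:200, MIB-1 1:100, cleaved caspase-3 1:300. Nuclear % positive cells were compared by paired t-test on log values (two-sided 5%), also after normalising to the untreated historical-control median, overall and per arm.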

[4] = system: proliferative marker MIB-1; experiment: tumor pharmacodynamics, MIB-1 immunohistochemistry; format: in vivo, human; conditions: vs archival tissue, P = 0.039
How it was run: as §1

[5] = system: apoptotic marker cleaved caspase-3; experiment: tumor pharmacodynamics, cleaved caspase-3 immunohistochemistry; format: in vivo, human; conditions: P = 0.19
How it was run: as §1

[6] = system: phosphorylation of FOXM1 (pFOXM1); experiment: tumor pharmacodynamics, pFOXM1 immunohistochemistry; format: in vivo, human; conditions: P = 0.142, primarily at 8-hour postdose
How it was run: as §1

pS6 = experiment: longitudinal tissue analysis, pS6 immunohistochemistry; format: in vivo, human; conditions: 3 patients
How it was run: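 Samples were from expansion-cohort patients (600 mg daily, 21 days on/7 off) re-resected at recurrence. Enhancing tumor was collected. Archival, Phase 0 surgical and post-treatment FFPE tissue was immunostained on an automated platform (anti-pS6 1:100). The software nuclear function quantified % positive cells.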

p4EBP1 = experiment: longitudinal tissue analysis, p4EBP1 immunohistochemistry; format: in vivo, human; conditions: 3 patients
recurrent glioblastoma = experiment: pharmacokinetic/pharmacodynamic-guided expansion cohort, clinical response; format: in vivo, human
[7] = safety and tolerability in glioblastoma patients; conditions: human, in vivo
CDK4/6 = conditions: read-out: in vitro IC50 for inhibition of CDK4/6 kinase activity; cited from earlier work
[8] = system: recurrent RB-positive glioblastoma; conditions: 22 patients; cited from earlier work
[9] = 2 to 24 hours after fifth 900 mg dose
[10] = human, non-enhancing tumor region, oral, 900 mg

Compound: CN(C)C(=O)c1cc2cnc(Nc3ccc(N4CCNCC4)cn3)nc2n1C1CCCC1 [ribociclib, Ribociclib]
- half-life ([1]; human, plasma, po, 900 mg): 13.5 h
- coefficient variation in drug exposure (Cmax, Ctrough, AUC0-24h) ([1]; inter-individual, among 12 patients): about 50%
- fluctuation of unbound plasma concentration, trough to peak ([1]; steady-state, 900 mg daily): 3.4 fold
- unbound plasma concentration, mean peak level ([1]; steady-state, 900 mg daily): 0.44 µM
- unbound plasma concentration, mean trough level ([1]; steady-state, 900 mg daily): 0.13 µM
- mean unbound concentration in enhancing tumor region [2, 9]: 2.152 µmol/kg and 2.152 ± 1.559 µmol/kg
- mean unbound concentration in non-enhancing tumor region [2, 9]: 0.560 µmol/kg and 0.560 ± 0.364 µmol/kg
- concentration at 2 h [2, 10]: 0.51 µM
- concentration at 8 h [2, 10]: 0.6 µM
- concentration at 24 h [2, 10]: 0.35 µM
- patients with > 20% decrease in pRB levels ([3]; 9 of 12 Phase 0 patients, vs matched archival tissue): 75%
- average decrease in pRB levels ([3]; 12 treated patients, 900 mg/d for 5 days): 50%
- pRB positive cells ([3]; Phase 0 operation specimens, 3 re-resected patients): 7.4%
- pRB positive cells ([3]; post-treatment (recurrence after monotherapy), 3 patients): 19.96%
- MIB-1 change after Phase 0 exposure [4]: significantly reduced
- cleaved caspase-3 change after Phase 0 exposure [5]: trended towards a concomitant increase
- pFOXM1 levels after normalization with historical control samples [6]: downward trend
- pS6 positive cells (pS6; matched Phase 0 samples): 21.3%
- pS6 positive cells (pS6; post-treatment specimens): 36.7%
- p4EBP1 positive cells (p4EBP1; matched Phase 0 samples): 2.8%
- p4EBP1 positive cells (p4EBP1; post-treatment specimens): 31.2%
- Phase 0 responders based on pharmacokinetic and pharmacodynamic results (recurrent glioblastoma; 6 of 8 patients with histologically evident recurrence): 75%
- PFS6 (recurrent glioblastoma; expansion cohort, 6 patients): 16.7%
- median OS (recurrent glioblastoma; expansion cohort, 6 patients): 7.8 months
- median PFS (recurrent glioblastoma; expansion cohort, 6 patients, 600 mg daily 21 days on/7 days off): 9.7 weeks
- clinical efficacy of monotherapy (recurrent glioblastoma; recurrent glioblastoma): limited clinical efficacy
- maximum tolerated dose [7]: 900 mg daily
- IC50 (CDK4/6): 0.04 µM

Compound: CC(=O)c1c(C)c2cnc(Nc3ccc(N4CCNCC4)cn3)nc2n(C2CCCC2)c1=O [Palbociclib]
- clinical efficacy in terms of prolonging PFS [8]: limited clinical efficacy
